Screening results: PubChem BioAssay, The Scripps Research Institute Molecular Screening Center
ABHD4 inh: ABHD4 inhibitors, primary screen, biochemical, fluorescence polarization, mouse. (Lyso)-N-acylphosphatidylethanolamine lipase (Mus musculus), Q8VD66. purified mABHD4, FP-Rh probe fluorescence polarization. inhibition, % at 8.92 µM. 370,000 compounds, 0.54% hits;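 active = inhibition exceeding the mean over every tested compound plus 3 SD, cut at about 30% in these data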
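Assay system: Wild-type mouse ABHD4 protein | Medium: HEPES pH 7.0 buffer, 150 mM NaCl, 0.01% Pluronic F-127 | Incubation: Enzyme–compound pre-incubation 45 min, then probe 60 min, both 25 °C | Technique: Fluorescence polarization with parallel and perpendicular emission, 525/598 nm | Evaluation: % inhibition of FP-Rh probe binding versus controls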
DDE Tn6 FP inh: inhibitors of Tn6 peptide binding to fibrin DD(E), primary screen, biochemical, fluorescence polarization, human fibrin, Tn6 probe | Fibrin DD(E) TRITC-Tn6 fluorescence polarization displacement | inhibition, % at 8.3 µM | 370,000 compounds, 0.21% hits | AID 720509, 2013;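 active = inhibition above a per-campaign cutoff: mean of compounds within control limits plus 3 SD, cut at about 15% in these data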
TCR-CD3 inh: inhibitors of human TCR-CD3 interaction, primary screen, biochemical, fluorescence, TAMRA-labeled TCR probe | AID 651800, 2012 | 360,000 compounds, 0.37% hits | T-cell receptor (TCR) | inhibition, % at 9.4 µM; in the data active = inhibition above about 19%;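 also: recombinant mutant TCR 2C K166C tagged with TAMRA read by polarization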
Tn7 DDE FP: inhibitors of Tn7 peptide binding to fibrin DD(E), primary screen, biochemical, fluorescence polarization, human fibrin, Tn7 probe; inhibition, % at 8.3 µM; 370,000 compounds, 0.13% hits; Fibrinogen beta chain (Homo sapiens), P02675; AID 720508, 2013; FP displacement of FITC-Tn7 peptide from fibrin DD(E); 0% = median of compound wells per plate;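 active = inhibition above the mean of compounds falling within the control limits plus 3 SD of them, cut at about 14% in these data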
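Assay system: human fibrin DD(E). Input: DD(E) 2 µM final. Medium: Tris buffer with calcium and detergent, pH 7.8. Compound dosing: single point at 8.3 µM. Timing: 10 min plus 3 h, room temperature. Technique: fluorescence polarization of the labelled Tn7 tracer. Read-out: percent inhibition. Replicates: singlicate testing.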
SIAE inh: human SIAE inhibitors, primary screen, biochemical, fluorescence polarization, FP-Rh probe, 1536-well HTS; Sialate O-acetylesterase (Homo sapiens), Q9HAT2; SIAE FP-Rh probe binding; inhibition, % at 9.66 µM; 370,000 compounds, 0.69% hits;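 active = inhibition above a cutoff: mean of compounds within the control limits plus 3 SD of those, cut at about 17% in these data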
HTRA1 inh: HTRA1 serine protease inhibitors, primary screen, biochemical, fluorescence polarization, HTS. 340,000 compounds, 0.5% hits. recombinant HTRA1, FP-rhodamine activity-based probe. AID 504803, 2011. inhibition, % at 5.96 µM; in the data active = inhibition above about 36%
Target sequence (Q92743 whole entry, looked up): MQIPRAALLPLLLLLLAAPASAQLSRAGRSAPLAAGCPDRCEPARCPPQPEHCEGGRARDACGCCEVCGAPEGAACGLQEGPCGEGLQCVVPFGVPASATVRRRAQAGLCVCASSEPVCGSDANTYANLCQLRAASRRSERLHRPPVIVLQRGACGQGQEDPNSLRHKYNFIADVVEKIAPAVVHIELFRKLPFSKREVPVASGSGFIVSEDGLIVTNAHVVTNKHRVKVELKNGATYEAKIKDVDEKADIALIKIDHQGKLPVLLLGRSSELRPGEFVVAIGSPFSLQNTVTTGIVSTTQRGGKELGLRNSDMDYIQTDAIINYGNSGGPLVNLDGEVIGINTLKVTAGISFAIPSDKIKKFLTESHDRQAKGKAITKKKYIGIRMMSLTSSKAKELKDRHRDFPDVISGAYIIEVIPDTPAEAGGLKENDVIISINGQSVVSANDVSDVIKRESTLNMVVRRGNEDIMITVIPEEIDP
HTRA1 inh conf: HTRA1 protease inhibitors, retest, confirmation, biochemical, fluorescence polarization; 1,600 compounds, 66% hits; recombinant HTRA1, FP-rhodamine activity-based probe; inhibition, % at 5.96 µM; shares compounds with HTRA1 inh;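 active = mean inhibition over three repeats above a set limit taken from the earlier primary screen, cut at about 37% in these data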;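 also: inhibitors block probe binding so polarization drops and inhibition rises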
Of the large screens only hits and unclear results are named; the others gave an inactive call (follow-up assays come after a bar, where shown). An excerpt weighted towards active compounds, which were near 1.8% of everything screened.

O=C1Nc2ccccc2C1=Nc1ccc(S(=O)(=O)Nc2nccs2)cc1	ABHD4 inh 41.8
CN1CCN(C(=O)c2cccn(Cc3cccc(Cl)c3)c2=O)CC1	none
CCN(CC)CCn1c2ccccc2c(=O)c2c(O)ccc(O)c21	ABHD4 inh 33, HTRA1 inh 55 | HTRA1 inh conf 48
O=C(NC1CCCCC1)C(c1ccc(O)c(O)c1)N(C(=O)Cn1nnc2ccccc21)c1cccc(O)c1 (stereo not drawn)	HTRA1 inh 47 | HTRA1 inh conf 49
Cc1ccc(NC(=O)Cn2c(O)c(N=NC(N)=S)c3ccccc32)cc1	none
O=C(CSc1ncnc2scc(-c3ccc(Cl)cc3)c12)Nc1ccccc1-c1ccccc1	none (no result: TCR-CD3 inh, HTRA1 inh)
CCOc1cc(CNc2ccc(N3CCCC3)cc2)cc(Cl)c1OC	HTRA1 inh 55 | HTRA1 inh conf inactive
O=C(/C(=N/N=C/c1ccc(O)c(O)c1)c1ccccc1)c1ccccc1	HTRA1 inh 41 | HTRA1 inh conf 78
CCN(CC(=O)Nc1ccc(NC(C)=O)cc1)C(=O)/C=C/c1c(C)nn(-c2ccc(F)cc2)c1C	none
CC(C)(C)n1cnc2cc(NCc3ccccc3O)ccc21	HTRA1 inh 46 | HTRA1 inh conf inactive
C=CCN1C(=O)[C@H](CC(=O)N2CCCCC2)[C@@]2(C(=O)OCC)CCCC=C12	none (no result: TCR-CD3 inh, HTRA1 inh)
O=[N+]([O-])c1ccccc1N/N=C/c1cccc(O)c1O	HTRA1 inh 48 | HTRA1 inh conf inactive
O=[N+]([O-])c1ccc(N/N=C/c2cccc(O)c2O)c(S(=O)(=O)N2CCOCC2)c1	HTRA1 inh 59 | HTRA1 inh conf 54
COc1ccc([C@@H]2C[C@H]3[C@@H](CN2S(=O)(=O)c2ccccc2)C(=O)C[C@@H](c2ccc(OC)cc2)N3S(=O)(=O)c2ccccc2)cc1	none (no result: HTRA1 inh)
O=c1c(O)c(-c2ccc(O)cc2)oc2cc(O)cc(O)c12	SIAE inh 20.6
C[C@@H]1CN([C@@H](C)CO)C(=O)c2cc(NC(=O)c3ccccc3)ccc2O[C@@H](C)CCCCO[C@@H]1CN(C)Cc1ccc(C(F)(F)F)cc1	none
CCOc1ccc(CNc2ccc(N3CCCC3)cc2)cc1	HTRA1 inh 58 (no result: ABHD4 inh, DDE Tn6 FP inh, TCR-CD3 inh, Tn7 DDE FP, SIAE inh) | HTRA1 inh conf inactive
CCNc1ccc(Br)cc(C(=O)/C=C/c2ccc(Cl)cc2)c1=O	HTRA1 inh 62.9 (no result: ABHD4 inh, DDE Tn6 FP inh, TCR-CD3 inh, Tn7 DDE FP, SIAE inh) | HTRA1 inh conf inactive
Cc1cc(S(=O)(=O)NCCCN2CCOCC2)ccc1Br	none
CN1/C(=C/C=C/c2n(C)c3cc([N+](=O)[O-])c([N+](=O)[O-])cc3[n+]2C)C(C)(C)c2ccccc21	HTRA1 inh 42 | HTRA1 inh conf 41
Cc1ccc(N2CN(S(=O)(=O)c3cccc([N+](=O)[O-])c3)c3nc4ccccc4nc32)cc1	none
CCCCOc1[nH]c2nc(-c3ccco3)n(Cc3ccco3)c(=N)c2c1C#N	ABHD4 inh 45, HTRA1 inh 42 | HTRA1 inh conf inactive
CC[C@@H](C)[C@H](NC(=O)OC(C)(C)C)c1nnc(S(=O)(=O)Cc2cc(C)ccc2C)o1	none
CCN1CCC(O)(/C=C/c2ccc(C(C)C)cc2)C(C(=O)/C=C/c2ccc(C(C)C)cc2)C1 (stereo not drawn)	ABHD4 inh 34.0
O=C(O)Cn1cc(CN2CCOCC2)c2ccccc21	none
O=C1Nc2ccccc2C12NCCc1c2[nH]c2ccccc12 (stereo not drawn)	none
COc1nc(Nc2ccc(O)cc2)nc(OC(C(F)(F)F)C(F)(F)F)n1	none
CCOC(=O)C1CCN(C(=O)c2ccc3c(=O)n4nc(Nc5ccccc5)sc4nc3c2)CC1	none
COc1cccc(/C=N/NC(=O)C(=O)N2CCCCCC2)c1OC	none
C[C@H]1CN(C(=O)OC(C)(C)C)CCN1c1ccc(N2CCS(=O)(=O)CC2)c(C#N)c1	none (no result: HTRA1 inh)
O=C(O)C1=C[C@H](c2csc3ccccc23)C[C@H](OCc2ccc(CO)cc2)O1	none
